Measurements from ChEMBL document CHEMBL1123888, “Aldosterone antagonists. 2. Synthesis and biological activities of 11,12-dehydropregnane derivatives” (J Med Chem, 1987).
The source made the active and inactive calls. No cut-off for these calls is given here.

Legend:
[1] = target: T1, Mineralocorticoid receptor (Rattus norvegicus) (UniProt P22199); assay: Relative binding affinity to the rat mineralocorticoid receptor determined in rat renal cytosol using [3]Ald as ligand
T1 sequence (whole entry): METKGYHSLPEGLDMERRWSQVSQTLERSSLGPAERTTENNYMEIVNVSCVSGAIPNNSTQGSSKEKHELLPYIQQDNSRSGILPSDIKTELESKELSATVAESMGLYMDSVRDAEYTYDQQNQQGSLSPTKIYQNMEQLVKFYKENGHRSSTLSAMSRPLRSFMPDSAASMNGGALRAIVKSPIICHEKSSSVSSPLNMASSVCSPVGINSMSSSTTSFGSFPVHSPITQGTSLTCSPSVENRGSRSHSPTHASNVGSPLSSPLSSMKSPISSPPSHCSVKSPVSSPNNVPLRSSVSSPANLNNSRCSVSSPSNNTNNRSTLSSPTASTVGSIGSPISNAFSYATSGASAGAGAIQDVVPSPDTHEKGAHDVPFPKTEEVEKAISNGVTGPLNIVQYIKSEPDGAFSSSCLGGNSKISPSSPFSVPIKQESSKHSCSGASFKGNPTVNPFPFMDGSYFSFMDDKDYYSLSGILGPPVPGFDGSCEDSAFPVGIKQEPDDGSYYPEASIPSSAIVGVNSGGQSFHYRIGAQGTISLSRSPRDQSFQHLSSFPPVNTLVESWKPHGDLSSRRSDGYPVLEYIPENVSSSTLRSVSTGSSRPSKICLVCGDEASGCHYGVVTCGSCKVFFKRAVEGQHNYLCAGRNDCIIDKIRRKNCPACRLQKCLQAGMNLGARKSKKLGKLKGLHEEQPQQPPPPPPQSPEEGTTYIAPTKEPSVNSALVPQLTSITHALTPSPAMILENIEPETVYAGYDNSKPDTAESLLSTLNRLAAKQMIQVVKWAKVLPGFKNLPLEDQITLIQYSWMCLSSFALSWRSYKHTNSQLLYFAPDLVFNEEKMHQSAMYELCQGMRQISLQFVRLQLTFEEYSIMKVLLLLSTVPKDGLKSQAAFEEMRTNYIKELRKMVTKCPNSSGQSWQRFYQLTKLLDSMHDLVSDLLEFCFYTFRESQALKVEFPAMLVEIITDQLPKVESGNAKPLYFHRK
Method in brief: (§1)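 Renal cytosol came from male Sprague-Dawley rats (4-8 weeks) adrenalectomized bilaterally 1 or 2 days earlier. It was incubated with various competitor concentrations and about 1 nM [3H]Ald for 42-48 h at 0 °C or 100-120 min at 25 °C. Bound and free steroid were separated by DCC.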

Rattus norvegicus = species: Rattus norvegicus; assay: Displacement of [3H]promegestone from progestin receptor of rat uterine cytosol at 0 degree Centigrade
Method in brief: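 Uteri from estradiol-primed rats supplied the cytosol. It was incubated with various competitor concentrations and about 1 nM [3H]promegestone for 16-20 h at 0 °C. Bound and free steroid were separated by DCC. RBA (progesterone = 100%) = 100 × ratio of the 50%-inhibition concentrations of standard and competitor.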

[2] = target: T1, Mineralocorticoid receptor (Rattus norvegicus); assay: Antagonist activity against Mineralocorticoid receptor after oral administration in Male Sprague Dawley rats; (+) =positive; format: functional, organism-based; details: filed as antagonist
Method in brief: (§2)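 Male rats were bilaterally adrenalectomized (bioassay modified from Kagawa). Ald (1 µg/kg) was given sc, immediately followed by test compound in sesame oil sc or orally. Urine was collected from 2 to 6 h after steroid. Potency came from the urinary Na/K ratio of sample versus control, with 95% confidence limits.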

[3] = target: T1, Mineralocorticoid receptor (Rattus norvegicus); assay: Relative binding affinity against mineralocorticoid receptor determined in rat renal cytosol using [3]Ald as ligand; method in brief: as §1
[4] = target: T1, Mineralocorticoid receptor (Rattus norvegicus); assay: Antagonist activity against Mineralocorticoid receptor was determined after subcutaneous administration in Male Sprague Dawley rats; format: functional, organism-based; method in brief: as §2
[5] = target: T1, Mineralocorticoid receptor (Rattus norvegicus); assay: Antagonist activity against Mineralocorticoid receptor after subcutaneous administration in Male Sprague Dawley rats; (+) =positive; format: functional, organism-based; details: filed as antagonist; method in brief: as §2
[6] = target: T1, Mineralocorticoid receptor (Rattus norvegicus); assay: Antagonist activity against Mineralocorticoid receptor after po administration in Male Sprague Dawley rats; (-) = negative; format: functional, organism-based; method in brief: as §2
[7] = target: T2, Progesterone receptor (Rattus norvegicus) (UniProt Q63449); assay: Relative binding affinity against progesterone receptor determined in rat […] cytosol using [3H]DHT as ligand
T2 sequence (whole entry): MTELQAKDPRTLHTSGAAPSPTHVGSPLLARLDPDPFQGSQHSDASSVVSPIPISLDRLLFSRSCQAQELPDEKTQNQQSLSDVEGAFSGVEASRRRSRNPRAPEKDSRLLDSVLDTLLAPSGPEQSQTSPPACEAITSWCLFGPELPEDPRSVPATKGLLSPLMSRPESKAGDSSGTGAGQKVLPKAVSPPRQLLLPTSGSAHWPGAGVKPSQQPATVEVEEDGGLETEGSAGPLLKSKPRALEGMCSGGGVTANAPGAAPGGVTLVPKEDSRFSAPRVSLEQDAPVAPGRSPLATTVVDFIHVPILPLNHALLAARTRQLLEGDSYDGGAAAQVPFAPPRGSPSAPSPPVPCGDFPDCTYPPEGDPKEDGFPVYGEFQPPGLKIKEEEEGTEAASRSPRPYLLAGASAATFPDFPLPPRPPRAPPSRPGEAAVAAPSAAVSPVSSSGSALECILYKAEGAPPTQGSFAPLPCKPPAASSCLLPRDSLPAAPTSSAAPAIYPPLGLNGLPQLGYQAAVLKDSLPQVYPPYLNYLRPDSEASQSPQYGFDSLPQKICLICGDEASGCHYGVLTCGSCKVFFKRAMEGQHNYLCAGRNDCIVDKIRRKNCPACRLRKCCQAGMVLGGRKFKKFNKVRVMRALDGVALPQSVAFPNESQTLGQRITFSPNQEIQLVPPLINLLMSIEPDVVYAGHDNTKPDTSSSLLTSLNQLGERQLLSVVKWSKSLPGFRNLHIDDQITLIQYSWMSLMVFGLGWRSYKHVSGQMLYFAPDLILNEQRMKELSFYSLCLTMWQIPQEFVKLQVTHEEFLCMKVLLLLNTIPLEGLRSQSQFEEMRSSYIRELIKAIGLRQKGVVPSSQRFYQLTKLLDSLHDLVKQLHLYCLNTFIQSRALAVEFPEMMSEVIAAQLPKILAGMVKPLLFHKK

[8] = target: T1, Mineralocorticoid receptor (Rattus norvegicus); assay: Antagonist activity against Mineralocorticoid receptor after oral administration in Male Sprague Dawley rats; (-) = negative; format: functional, organism-based; method in brief: as §2
[9] = target: T1, Mineralocorticoid receptor (Rattus norvegicus); assay: Relative anti-mineralocorticoid potency compared to Spironolactone after oral administration; format: functional, organism-based; method in brief: as §2
[10] = target: T2, Progesterone receptor (Rattus norvegicus); assay: Relative binding affinity against progesterone receptor in […]
[11] = target: T2, Progesterone receptor (Rattus norvegicus); assay: In vivo relative Progestational activity in Male Sprague-Dawley rats was determined.; format: functional, organism-based
[12] = target: T1, Mineralocorticoid receptor (Rattus norvegicus); assay: Relative binding affinity against Mineralocorticoid receptor in Male Sprague-Dawley rats; method in brief: as §1
[13] = target: T1, Mineralocorticoid receptor (Rattus norvegicus); assay: In vivo relative Mineralocorticoid activity in Male Sprague-Dawley rats; format: functional, organism-based
[14] = target: T1, Mineralocorticoid receptor (Rattus norvegicus); assay: Agonist activity against Mineralocorticoid receptor was determined after subcutaneous administration in Male Sprague Dawley rats; (+) =positive; format: functional, organism-based; details: filed as agonist
[15] = target: T1, Mineralocorticoid receptor (Rattus norvegicus); assay: Displacement of [3]Aldosterone from mineralocorticoid receptor of rat renal cytosol at 0 degree Centigrade; method in brief: as §1

Compound: CC(=O)S[C@@H]1CC2=CC(=O)CC[C@]2(C)[C@H]2CC[C@@]3(C)[C@@H](CC[C@@]34CCC(=O)O4)[C@H]12
- RBA [1]: 15%
- RBA (Rattus norvegicus): 2.6%
- Activity [2]: Antagonist
- RBA [3]: 3.2%
- Activity [4]: inactive
- Activity [5]: Antagonist

Compound: CC12C=CC(=O)C=C1[C@H]1C[C@H]1C1C2C=CC2(C)C1CC[C@@]21CCC(=O)O1 (some centres not stated)
- RBA [1]: 48%
- Activity [6]: inactive
- RBA [7]: 1.9%
- RBA [3]: 32%
- Activity [5]: Antagonist
- Activity [8]: inactive
- Relative potency [9]: 1.31

Compound: CC(=O)[C@H]1CC[C@H]2[C@@H]3CCC4=CC(=O)CC[C@]4(C)[C@H]3C=C[C@]12C
- relative binding affinity (RBA) [10]: 220
- Relative activity [11]: 3

Compound: C[C@]12CCC(=O)C=C1CC[C@@H]1[C@@H]2[C@H]2C[C@]3(CO2)[C@@H](C(=O)CO)CC[C@@H]13
- relative binding affinity (RBA) [12]: 50

Compound: CC12CCC(=O)C=C1CCC1C2C=CC2(C)C(C(=O)CO)CCC12 (configuration not stated)
- relative binding affinity (RBA) [12]: 150
- Relative activity [13]: 1

Compound: CC(=O)[C@H]1CC[C@H]2[C@@H]3CCC4=CC(=O)CC[C@]4(C)[C@H]3CC[C@]12C
- RBA [10]: 100%
- Relative activity [11]: 1

Compound: CC(=O)S[C@@H]1CC2=CC(=O)CCC2(C)C2C=CC3(C)C(C4CC4[C@@]34CCC(=O)O4)C21 (some centres not stated)
- RBA [1]: > 1000%
- RBA [7]: 89%
- RBA [3]: 370%
- Activity [4]: inactive

Compound: CC(C)(C)C(=O)S[C@@H]1CC2=CC(=O)C=CC2(C)C2C=CC3(C)C(CC[C@@]34CCC(=O)O4)C21 (some centres not stated)
- RBA [1]: 530%
- Activity [6]: inactive
- RBA [7]: 18%
- Activity [2]: Antagonist
- RBA [3]: 1000%
- Activity [5]: Antagonist

Compound: CC12C=CC(=O)C=C1C[C@@H](SC(=O)c1ccccc1)C1C2C=CC2(C)C1CC[C@@]21CCC(=O)O1 (some centres not stated)
- RBA [1]: 37%
- Activity [14]: Agonist
- RBA [3]: 3.7%
- Activity [4]: inactive

Compound: CC12CCC(=O)C=C1C1CC1C1C2C=CC2(C)C1C1CC1[C@@]21CCC(=O)O1 (some centres not stated)
- RBA [1]: 760%
- RBA [15]: 300%
- RBA (Rattus norvegicus): 540%
- Activity [4]: inactive

Compound: CC12CCC(=O)C=C1C=CC1C2C=CC2(C)C1C1CC1[C@@]21CCC(=O)O1 (some centres not stated)
- RBA [1]: 320%
- RBA [15]: 290%
- RBA [7]: 210%
- Activity [4]: inactive
